≈ marks a conversion by molar mass, not a printed value. Calls of active or inactive are those of the source. The calls are words filed in the database; no cut-off is given here.
Experiments:
Bacillus cereus [1] = experiment: Antimicrobial activity against Bacillus cereus at 10 ug/disk after 24 hrs by disk diffusion assay; type: functional
Outline: (§1)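 Disc diffusion on 4 mm filter discs. Bacteria are grown overnight in LB at 28 C, then adjusted in saline to 1.0 × 10^5 cfu/ml. The suspension is mixed into top agar over peptone agar plates. Plates are incubated 24 h at 28 C, and growth-inhibition zone diameter is measured. Streptomycin and ampicillin controls are applied from a 1 mg/ml stock. Tests are done in duplicate.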

Micrococcus flavus [2] = experiment: Antimicrobial activity against Micrococcus flavus at 10 ug/disk after 24 hrs by disk diffusion assay; type: functional; outline: as §1
Staphylococcus aureus [3] = experiment: Antimicrobial activity against Staphylococcus aureus at 10 ug/disk after 24 hrs by disk diffusion assay; type: functional; outline: as §1
Escherichia coli [4] = experiment: Antimicrobial activity against Escherichia coli at 10 ug/disk after 24 hrs by disk diffusion assay; type: functional; outline: as §1
Pseudomonas aeruginosa [5] = experiment: Antimicrobial activity against Pseudomonas aeruginosa at 10 ug/disk after 24 hrs by disk diffusion assay; type: functional; outline: as §1
Enterobacter cloacae [6] = experiment: Antimicrobial activity against Enterobacter cloacae at 10 ug/disk after 24 hrs by disk diffusion assay; type: functional; outline: as §1
Salmonella typhimurium [7] = experiment: Antimicrobial activity against Salmonella Typhimurium at 10 ug/disk after 24 hrs by disk diffusion assay; type: functional, organism-based; conditions: Salmonella enterica subsp. enterica serovar Typhimurium; outline: as §1
Listeria monocytogenes [8] = experiment: Antimicrobial activity against Listeria monocytogenes at 10 ug/disk after 24 hrs by disk diffusion assay; type: functional; outline: as §1
Bacillus cereus [9] = experiment: Antimicrobial activity against Bacillus cereus at 1 umol/disk after 24 hrs by disk diffusion assay; type: functional; outline: as §1
Micrococcus flavus [10] = experiment: Antimicrobial activity against Micrococcus flavus at 1 umol/disk after 24 hrs by disk diffusion assay; type: functional; outline: as §1
Staphylococcus aureus [11] = experiment: Antimicrobial activity against Staphylococcus aureus at 1 umol/disk after 24 hrs by disk diffusion assay; type: functional; design: unit not given here; outline: as §1
Escherichia coli [12] = experiment: Antimicrobial activity against Escherichia coli at 1 umol/disk after 24 hrs by disk diffusion assay; type: functional; outline: as §1
Pseudomonas aeruginosa [13] = experiment: Antimicrobial activity against Pseudomonas aeruginosa at 1 umol/disk after 24 hrs by disk diffusion assay; type: functional; outline: as §1
Enterobacter cloacae [14] = experiment: Antimicrobial activity against Enterobacter cloacae at 1 umol/disk after 24 hrs by disk diffusion assay; type: functional; outline: as §1
Salmonella typhimurium [15] = experiment: Antimicrobial activity against Salmonella Typhimurium at 1 umol/disk after 24 hrs by disk diffusion assay; type: functional, organism-based; conditions: Salmonella enterica subsp. enterica serovar Typhimurium; outline: as §1
Listeria monocytogenes [16] = experiment: Antimicrobial activity against Listeria monocytogenes at 1 umol/disk after 24 hrs by disk diffusion assay; type: functional; outline: as §1
Bacillus cereus [17] = experiment: Antimicrobial activity against Bacillus cereus at 1 umol/spot after 18 hrs by TLC-bioautographic method; type: functional
Outline: (§2)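 TLC bioautography. Samples are spotted on silica gel TLC plates, then sprayed with bacteria (1.0 × 10^5 cfu/ml) in tryptic soy broth. Plates are incubated 18 h at 37 C and sprayed with 3% aqueous p-iodonitrotetrazolium violet. After a further 3 h, growth is stopped with 70% EtOH. White zones on a pink background are scored as inhibition-zone diameter with standard errors.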

Micrococcus flavus [18] = experiment: Antimicrobial activity against Micrococcus flavus at 1 umol/spot after 18 hrs by TLC-bioautographic method; type: functional; outline: as §2
Staphylococcus aureus [19] = experiment: Antimicrobial activity against Staphylococcus aureus at 1 umol/spot after 18 hrs by TLC-bioautographic method; type: functional; outline: as §2
Escherichia coli [20] = experiment: Antimicrobial activity against Escherichia coli at 1 umol/spot after 18 hrs by TLC-bioautographic method; type: functional; outline: as §2
Pseudomonas aeruginosa [21] = experiment: Antimicrobial activity against Pseudomonas aeruginosa at 1 umol/spot after 18 hrs by TLC-bioautographic method; type: functional; outline: as §2
Enterobacter cloacae [22] = experiment: Antimicrobial activity against Enterobacter cloacae at 1 umol/spot after 18 hrs by TLC-bioautographic method; type: functional; outline: as §2
Salmonella typhimurium [23] = experiment: Antimicrobial activity against Salmonella Typhimurium at 1 umol/spot after 18 hrs by TLC-bioautographic method; type: functional, Salmonella enterica subsp. enterica serovar Typhimurium; outline: as §2
Listeria monocytogenes [24] = experiment: Antimicrobial activity against Listeria monocytogenes at 1 umol/spot after 18 hrs by TLC-bioautographic method; type: functional; outline: as §2
Bacillus cereus [25] = experiment: Antimicrobial activity against Bacillus cereus after 24 hrs by microdilution technique; type: functional
Outline: (§3)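 Broth microdilution in LB medium. Inoculum is 1.0 × 10^4 cfu per well, from a saline-adjusted suspension of 1.0 × 10^5 cfu/ml. Compounds are dissolved in DMSO. Incubated 24 h at 28 C. MIC is the lowest concentration with no visible growth under a binocular microscope. MBC is read by subculture into fresh broth for 72 h, with no growth taken as 99.5% kill. OD is read at 655 nm.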

Micrococcus flavus [26] = experiment: Antimicrobial activity against Micrococcus flavus after 24 hrs by microdilution technique; type: functional; outline: as §3
Staphylococcus aureus [27] = experiment: Antimicrobial activity against Staphylococcus aureus after 24 hrs by microdilution technique; type: functional; outline: as §3
Escherichia coli [28] = experiment: Antimicrobial activity against Escherichia coli after 24 hrs by microdilution technique; type: functional; outline: as §3
Pseudomonas aeruginosa [29] = experiment: Antimicrobial activity against Pseudomonas aeruginosa after 24 hrs by microdilution technique; type: functional; outline: as §3
Enterobacter cloacae [30] = experiment: Antimicrobial activity against Enterobacter cloacae after 24 hrs by microdilution technique; type: functional; outline: as §3
Salmonella typhimurium [31] = experiment: Antimicrobial activity against Salmonella Typhimurium after 24 hrs by microdilution technique; type: functional, Salmonella enterica subsp. enterica serovar Typhimurium; conditions: Salmonella enterica; outline: as §3
Listeria monocytogenes [32] = experiment: Antimicrobial activity against Listeria monocytogenes after 24 hrs by microdilution technique; type: functional; outline: as §3

| SMILES | inhibition zone (IZ) (Bacillus cereus [1]) | inhibition zone (IZ) (Escherichia coli [4]) | inhibition zone (IZ) (Pseudomonas aeruginosa [5]) | inhibition zone (IZ) (Enterobacter cloacae [6]) | inhibition zone (IZ) (Salmonella typhimurium [7]) | inhibition zone (IZ) (Listeria monocytogenes [8]) | inhibition zone (IZ) (Bacillus cereus [9]) | inhibition zone (IZ) (Micrococcus flavus [10]) | inhibition zone (IZ) (Staphylococcus aureus [11]) | inhibition zone (IZ) (Escherichia coli [12]) | inhibition zone (IZ) (Pseudomonas aeruginosa [13]) | inhibition zone (IZ) (Enterobacter cloacae [14]) | inhibition zone (IZ) (Salmonella typhimurium [15]) | inhibition zone (IZ) (Listeria monocytogenes [16]) | inhibition zone (IZ) (Bacillus cereus [17]) | inhibition zone (IZ) (Micrococcus flavus [18]) | inhibition zone (IZ) (Staphylococcus aureus [19]) | inhibition zone (IZ) (Escherichia coli [20]) | inhibition zone (IZ) (Pseudomonas aeruginosa [21]) | inhibition zone (IZ) (Enterobacter cloacae [22]) [millimeter] | other results |
| --- | --- | --- | --- | --- | --- | --- | --- | --- | --- | --- | --- | --- | --- | --- | --- | --- | --- | --- | --- | --- | --- |
| N#Cc1c(-c2ccco2)cc(-c2ccc(Nc3nc(Nc4ccccc4)nc(Nc4ccccc4)n3)cc2)nc1N | inactive | inactive | inactive | inactive | inactive | inactive | inactive | inactive | 0.03 | inactive | inactive | inactive | inactive | inactive | inactive | inactive | inactive | inactive | inactive | 0.09 | inhibition zone (IZ) (Micrococcus flavus [2]): inactive; zone of inhibition at 10 µg/disc (Staphylococcus aureus [3]; read-out: IZ): 6 mm; inhibition zone (IZ) (Salmonella typhimurium [23]): 0.07 millimeter; inhibition zone (IZ) (Listeria monocytogenes [24]): 0.08 millimeter; MBC (Bacillus cereus [25]): 186 µM (≈ 100 µg/mL); MIC (Bacillus cereus [25]): 93 µM (≈ 50 µg/mL); MBC (Micrococcus flavus [26]): 186 µM (≈ 100 µg/mL); MIC (Micrococcus flavus [26]): 93 µM (≈ 50 µg/mL); MBC (Staphylococcus aureus [27]): 372 µM (≈ 200 µg/mL); MIC (Staphylococcus aureus [27]): 186 µM (≈ 100 µg/mL); MBC (Escherichia coli [28]): 186 µM (≈ 100 µg/mL); MIC (Escherichia coli [28]): 93 µM (≈ 50 µg/mL); MBC (Pseudomonas aeruginosa [29]): 744 µM (≈ 400 µg/mL); MIC (Pseudomonas aeruginosa [29]): 372 µM (≈ 200 µg/mL); MBC (Enterobacter cloacae [30]): 372 µM (≈ 200 µg/mL); MIC (Enterobacter cloacae [30]): 186 µM (≈ 100 µg/mL); MBC (Salmonella typhimurium [31]): 372 µM (≈ 200 µg/mL); MIC (Salmonella typhimurium [31]): 186 µM (≈ 100 µg/mL); MBC (Listeria monocytogenes [32]): 744 µM (≈ 400 µg/mL); MIC (Listeria monocytogenes [32]): 372 µM (≈ 200 µg/mL) |
| Nc1nc(-c2ccc(Nc3nc(Nc4ccccc4)nc(Nc4ccccc4)n3)cc2)cc(-c2cccs2)n1 | inactive | inactive | inactive | inactive | inactive | inactive | inactive | 0.04 millimeter | inactive | inactive | inactive | inactive | inactive | inactive | 0.09 millimeter | 0.08 millimeter | 0.03 millimeter | inactive | inactive | 0.08 | zone of inhibition at 10 µg/disc (Micrococcus flavus [2]; read-out: IZ): 6 mm; inhibition zone (IZ) (Staphylococcus aureus [3]): inactive; inhibition zone (IZ) (Salmonella typhimurium [23]): 0.09 millimeter; inhibition zone (IZ) (Listeria monocytogenes [24]): 0.08 millimeter; MBC (Bacillus cereus [25]): 378 µM (≈ 200 µg/mL); MIC (Bacillus cereus [25]): 189 µM (≈ 100 µg/mL); MBC (Micrococcus flavus [26]): 378 µM (≈ 200 µg/mL); MIC (Micrococcus flavus [26]): 189 µM (≈ 100 µg/mL); MBC (Staphylococcus aureus [27]): 378 µM (≈ 200 µg/mL); MIC (Staphylococcus aureus [27]): 189 µM (≈ 100 µg/mL); MBC (Escherichia coli [28]): 378 µM (≈ 200 µg/mL); MIC (Escherichia coli [28]): 189 µM (≈ 100 µg/mL); MBC (Pseudomonas aeruginosa [29]): 756 µM (≈ 400 µg/mL); MIC (Pseudomonas aeruginosa [29]): 756 µM (≈ 400 µg/mL); MBC (Enterobacter cloacae [30]): 378 µM (≈ 200 µg/mL); MIC (Enterobacter cloacae [30]): 189 µM (≈ 100 µg/mL); MBC (Salmonella typhimurium [31]): 378 µM (≈ 200 µg/mL); MIC (Salmonella typhimurium [31]): 189 µM (≈ 100 µg/mL); MBC (Listeria monocytogenes [32]): 756 µM (≈ 400 µg/mL); MIC (Listeria monocytogenes [32]): 756 µM (≈ 400 µg/mL) |
| CC(=O)N1N=C(c2ccc(Nc3nc(Nc4ccccc4)nc(Nc4ccccc4)n3)cc2)CC1c1ccc(Cl)cc1 (stereo not given) | inactive | inactive | inactive | inactive | inactive | inactive | inactive | inactive | inactive | inactive | inactive | inactive | inactive | inactive | 0.08 millimeter | inactive | 0.08 millimeter | inactive | inactive | 0.09 | inhibition zone (IZ) (Micrococcus flavus [2]): inactive; inhibition zone (IZ) (Staphylococcus aureus [3]): inactive; inhibition zone (IZ) (Salmonella typhimurium [23]): 0.07 millimeter; inhibition zone (IZ) (Listeria monocytogenes [24]): 0.09 millimeter; MBC (Bacillus cereus [25]): 696 µM (≈ 400 µg/mL); MIC (Bacillus cereus [25]): 696 µM (≈ 400 µg/mL); MBC (Micrococcus flavus [26]): 696 µM (≈ 400 µg/mL); MIC (Micrococcus flavus [26]): 696 µM (≈ 400 µg/mL); MBC (Staphylococcus aureus [27]): 696 µM (≈ 400 µg/mL); MIC (Staphylococcus aureus [27]): 696 µM (≈ 400 µg/mL); MBC (Escherichia coli [28]): 696 µM (≈ 400 µg/mL); MIC (Escherichia coli [28]): 348 µM (≈ 200 µg/mL); MBC (Pseudomonas aeruginosa [29]): 696 µM (≈ 400 µg/mL); MIC (Pseudomonas aeruginosa [29]): 696 µM (≈ 400 µg/mL); MBC (Enterobacter cloacae [30]): 696 µM (≈ 400 µg/mL); MIC (Enterobacter cloacae [30]): 696 µM (≈ 400 µg/mL); MBC (Salmonella typhimurium [31]): 696 µM (≈ 400 µg/mL); MIC (Salmonella typhimurium [31]): 348 µM (≈ 200 µg/mL); MBC (Listeria monocytogenes [32]): 696 µM (≈ 400 µg/mL); MIC (Listeria monocytogenes [32]): 696 µM (≈ 400 µg/mL) |

Reference: ChEMBL document CHEMBL1154716, “Synthesis of some new S-triazine based chalcones and their derivatives as potent antimicrobial agents” (2010)
